Bioassay records deposited in PubChem BioAssay by several laboratories.
HCV NS3 hel inh = blocks Hepatitis C virus NS3 helicase unwinding | NS3 helicase DNA unwinding, Cy5 molecular beacon fluorescence | inhibition, % at 10.9 µM | 290,000 compounds, 0.56% hits;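 active = inhibition above the mean of all tested compounds plus 3 SD, set per campaign, cut at about 35% in these data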
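Assay system – hepatitis C virus NS3 helicase domain fragment enzyme · Buffer or medium – MOPS pH 6.5, MgCl2, DTT, Tween20, BSA · Reagent – Cy5/quencher beacon DNA duplex and ATP to start · Compound – single 10.9 µM dose · Timing – 1 h at 25 °C · Technique – Cy5 beacon fluorescence read at start and 1 h · Measure – % inhibition of unwinding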
core dimer inh = HCV core protein dimerization inhibition | TR-FRET GST/Flag-core106 dimerization, 1536-well | inhibition, % at 5 µM | 300,000 compounds, 0.33% hits;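 active = inhibition above the mean of all tested compounds plus 3 SD, set per screening campaign, cut at about 45% in these data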
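System – GST-tagged and Flag-tagged HCV core protein residues 1-106 · Repeats – one well for each compound · Technique – TR-FRET 671 and 617 nm emission · Doses – one concentration, 5 µM, in 0.5% DMSO · Times – 4 h, 22.5 °C incubation · Also added – Eu donor and XL665 acceptor anti-tag antibodies · Measure – percent inhibition of core106 dimerization signal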
Tb MetRS inh = Trypanosoma brucei MetRS inhibition | purified T. brucei MetRS, ATP depletion, Kinase-Glo luminescence | inhibition, % at 11.9 µM | 360,000 compounds, 0.4% hits;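 active = inhibition above a per-plate cutoff of the control wells' mean inhibition plus 3 SD, cut at about 5.5% in these data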
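Test system – parasite MetRS enzyme · Reagent – substrates ATP, L-methionine and bulk Escherichia coli tRNA · Doses – 11.9 µM compound single dose, 0.9% DMSO · Times – 15 min enzyme-compound preincubation, 2 h reaction, 10 min detection, 25 °C · Signal – Kinase-Glo luminescence, ATP depletion format · Controls – DMSO-only wells as low control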
Lipid droplet = hepatic lipid droplet formation modulation; 240,000 compounds, 0.4% hits; AML12 mouse hepatocytes, oleate lipid droplets, BODIPY imaging; inhibition, % at 6.5 µM;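 active = lipid droplet intensity inhibited by at least 50%, with more than 500 cells counted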
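Material: mouse AML12 hepatocyte cell line, fixed after treatment; Timing: compound with oleate, overnight; Technique: high-content imaging of BODIPY-stained droplets and DAPI nuclei; Probe or stimulus: oleate, 100 µM final; Dosing: compound at 6.5 µM only.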
Tb MetRS conf = Trypanosoma brucei MetRS inhibition confirmed | inhibition, % at 11.9 µM | AID 624412 | 1,400 compounds, 93% hits | T. brucei MetRS enzyme, luminescence (ATP depletion) | shares compounds with Tb MetRS inh; in the data active = inhibition above about 7%
Jurkat cytotox = kills Jurkat cells in T. brucei MetRS counterscreen. shares compounds with Tb MetRS inh. Jurkat cells viability, ATP luminescence. inhibition, % at 8.3 µM. 1,400 compounds, 12% hits; in the data active = inhibition above about 15%
TbMetRS FP orth = T. brucei MetRS inhibition, orthogonal assay; inhibition, % at 11.9 µM; purified T. brucei MetRS, fluorescence polarization; shares compounds with Tb MetRS inh; 1,400 compounds, 44% hits; AID 651607; in the data active = inhibition above about 17%
Large screens that a line does not name were inactive (follow-up assays come after a bar, where shown). The list is not random: actives were taken first. Their share in the collection is about 1.3%.

NC(c1ccc(F)c(F)c1)c1nc(-c2cc(F)cc(F)c2)cs1 (stereo not drawn)	none (no result: HCV NS3 hel inh, core dimer inh, Lipid droplet)
Cc1ccccc1N1CCN(C(=S)c2ccc(-c3cccc([N+](=O)[O-])c3)o2)CC1	none
COc1ccc(OC)c(CN2C(=O)CN(S(C)(=O)=O)CC2(C)C(=O)NCc2ccccc2)c1 (stereo not drawn)	none (no result: HCV NS3 hel inh, core dimer inh, Lipid droplet)
N#Cc1ccccc1CSc1ccc(-c2nc3ccccc3[nH]2)cn1	Tb MetRS inh 11 | Tb MetRS conf 24 | Jurkat cytotox inactive | TbMetRS FP orth 21
CC(=O)Nc1ccc(S(=O)(=O)N2CCC(Oc3ccc(-n4cnnn4)cc3)CC2)cc1	Tb MetRS inh 6.0 | Tb MetRS conf 15 | Jurkat cytotox inactive | TbMetRS FP orth inactive
Cn1c(CSc2nc3ccc(Br)cc3[nH]2)nc2ccccc21	Tb MetRS inh 12 (no result: Lipid droplet) | Tb MetRS conf 18 | Jurkat cytotox inactive | TbMetRS FP orth inactive
Clc1ccccc1-c1ccc2ncnc(NCc3ccc4c(c3)OCO4)c2c1	Tb MetRS inh 26 (no result: HCV NS3 hel inh, core dimer inh, Lipid droplet) | Tb MetRS conf 32 | Jurkat cytotox inactive | TbMetRS FP orth 22
COc1ccccc1C(=O)NC(CCSC)C(=O)NCCCSc1ccccc1 (stereo not drawn)	none (no result: HCV NS3 hel inh, Lipid droplet)
Cc1c(C)c(C)c(S(=O)(=O)NCCC(=O)N2CCN(Cc3ccc(C#N)cc3)CC2)c(C)c1C	none (no result: HCV NS3 hel inh, core dimer inh, Lipid droplet)
O=C(O)c1ccccc1-c1ccccc1C(=O)Nc1ccc2c(c1)C(O)c1ccccc1-2 (stereo not drawn)	none (no result: HCV NS3 hel inh, core dimer inh, Lipid droplet)
CCN(CC)S(=O)(=O)c1ccc(Cl)c(NC(=S)NC(=O)C2CCCC2)c1	none (no result: HCV NS3 hel inh, core dimer inh, Lipid droplet)
Cc1cc(-c2csc(N)n2)c(C)n1C	none
COc1ccc(NC(=O)CN(c2ccc(OC)c(Cl)c2)S(=O)(=O)c2ccccc2)cc1	none
CC(=O)CSc1ccc(-c2nc3ccccc3[nH]2)cn1	none
Cc1cc(N2C(=O)C(O)=C(C(=O)c3ccco3)C2c2ccc(Cl)cc2)no1 (stereo not drawn)	Tb MetRS inh 6.1 | Tb MetRS conf inactive | Jurkat cytotox inactive | TbMetRS FP orth inactive
CCOC1=C2CN(S(=O)(=O)c3ccc(C)cc3)C(c3cccc(Cl)c3)CC2N(S(=O)(=O)c2ccc(Cl)cc2)C(c2ccccc2)C1 (stereo not drawn)	none (no result: HCV NS3 hel inh, core dimer inh, Lipid droplet)
COc1ccc(OC)c(NC(=O)Nc2cccc3ccccc23)c1	none
CCN(CC)S(=O)(=O)c1cc(C(=O)N(C)CC(=O)Nc2ccc(Cl)cc2)ccc1Cl	Tb MetRS inh 43 | Tb MetRS conf 57 | Jurkat cytotox inactive | TbMetRS FP orth 24
N#C/C(=C\C=C\c1ccccc1[N+](=O)[O-])C(=O)NCc1ccccc1	Tb MetRS inh 13 | Tb MetRS conf 30 | Jurkat cytotox 77 | TbMetRS FP orth inactive
Cc1ccc2nc(SCC(=O)NCc3ccc(F)cc3)[nH]c2c1	Tb MetRS inh 18 | Tb MetRS conf 22 | Jurkat cytotox inactive | TbMetRS FP orth inactive
O=C(Cn1cc(C(=O)C(=O)N2CCOCC2)c2ccccc21)Nc1cccc(C(F)(F)F)c1	Tb MetRS inh 90 (no result: HCV NS3 hel inh, core dimer inh, Lipid droplet) | Tb MetRS conf 97 | Jurkat cytotox inactive | TbMetRS FP orth 95
CCOC(=O)CNC(=O)CSc1ccc(-c2nc3ccccc3[nH]2)cn1	Tb MetRS inh 9.1 (no result: Lipid droplet) | Tb MetRS conf 28 | Jurkat cytotox inactive | TbMetRS FP orth inactive
Cn1c(NCc2cccc(Br)c2)nc2ccccc21	Tb MetRS inh 40 | Tb MetRS conf 53 | Jurkat cytotox inactive | TbMetRS FP orth 29
O=C(Nc1ccc(Cl)cc1)Nc1ccccc1CC[N+](=O)[O-]	Tb MetRS inh 37 | Tb MetRS conf 66 | Jurkat cytotox inactive | TbMetRS FP orth 30
O=C(CC(=O)c1ccccc1[N+](=O)[O-])c1ccccc1	none (no result: HCV NS3 hel inh, Tb MetRS inh, Lipid droplet)
Cc1cccc(C(=O)Nc2nccs2)c1[N+](=O)[O-]	none
Cc1cc(C(=O)NCCc2ccc(Cl)cc2)c2ccccc2n1	none (no result: Lipid droplet)
Cc1c(C#N)c(O)[nH]c(=O)c1N=Nc1ccc(Cl)c(C(=O)O)c1	none
CC(C)CN1C(=O)CN(S(C)(=O)=O)CC1(C)C(=O)Nc1ccc2c(c1)OCCO2 (stereo not drawn)	none (no result: HCV NS3 hel inh, core dimer inh, Lipid droplet)
S=c1nc(-c2sccc2OCc2ccc(Cl)cc2Cl)[nH][nH]1	Tb MetRS inh 8.6 (no result: Lipid droplet) | Tb MetRS conf 13 | Jurkat cytotox inactive | TbMetRS FP orth inactive
Cc1cccc(C(=O)OC(C)C(=O)NCC2CCCCC2)c1O (stereo not drawn)	none (no result: HCV NS3 hel inh, core dimer inh, Lipid droplet)
C=CCNc1ncnc2c1[nH]c1ccc(Cl)cc12	Tb MetRS inh 51 | Tb MetRS conf 64 | Jurkat cytotox 18 | TbMetRS FP orth 38
O=C(Nc1ccc(Cl)cc1)Nc1csc([N+](=O)[O-])c1	Tb MetRS inh 12 | Tb MetRS conf 22 | Jurkat cytotox 73 | TbMetRS FP orth 22
Cc1nc2ccccc2c(=O)n1NC(=O)Cc1ccccc1	none (no result: core dimer inh, Tb MetRS inh, Lipid droplet)
CCN(CC(=O)NCc1ccc(Cl)cc1)C(=O)CCc1ccccc1O	Tb MetRS inh 37 | Tb MetRS conf 67 | Jurkat cytotox inactive | TbMetRS FP orth 33
Cc1ccc(C2NC(=NCc3ccccc3)Nc3nc(C)cc(=O)n32)cc1 (stereo not drawn)	Tb MetRS inh 7.6 | Tb MetRS conf 17 | Jurkat cytotox inactive | TbMetRS FP orth inactive
Cc1ccc(NC2=NC(c3ccc(O)cc3)n3c(nc(C)cc3=O)N2)cc1 (stereo not drawn)	none (no result: Lipid droplet)
O=C(c1cnccn1)N1CCc2c([nH]c3ccccc23)C1c1cccc(Cl)c1 (stereo not drawn)	Tb MetRS inh 7.0 | Tb MetRS conf 10 | Jurkat cytotox inactive | TbMetRS FP orth inactive
